From ChEMBL document CHEMBL4837207, “Discovery of pyrrolo[2,3-d]pyrimidine derivatives as potent Axl inhibitors: Design, synthesis and biological evaluation” (Eur J Med Chem, 2021)
Values belong to the molecule of their own block, whether it stands above or below them.

What was measured:
[1] = molecular target: T1, Tyrosine-protein kinase receptor UFO (Homo sapiens, UniProt P30530); assay: Inhibition of AXL (unknown origin) by ELISA
T1 sequence (P30530 whole entry): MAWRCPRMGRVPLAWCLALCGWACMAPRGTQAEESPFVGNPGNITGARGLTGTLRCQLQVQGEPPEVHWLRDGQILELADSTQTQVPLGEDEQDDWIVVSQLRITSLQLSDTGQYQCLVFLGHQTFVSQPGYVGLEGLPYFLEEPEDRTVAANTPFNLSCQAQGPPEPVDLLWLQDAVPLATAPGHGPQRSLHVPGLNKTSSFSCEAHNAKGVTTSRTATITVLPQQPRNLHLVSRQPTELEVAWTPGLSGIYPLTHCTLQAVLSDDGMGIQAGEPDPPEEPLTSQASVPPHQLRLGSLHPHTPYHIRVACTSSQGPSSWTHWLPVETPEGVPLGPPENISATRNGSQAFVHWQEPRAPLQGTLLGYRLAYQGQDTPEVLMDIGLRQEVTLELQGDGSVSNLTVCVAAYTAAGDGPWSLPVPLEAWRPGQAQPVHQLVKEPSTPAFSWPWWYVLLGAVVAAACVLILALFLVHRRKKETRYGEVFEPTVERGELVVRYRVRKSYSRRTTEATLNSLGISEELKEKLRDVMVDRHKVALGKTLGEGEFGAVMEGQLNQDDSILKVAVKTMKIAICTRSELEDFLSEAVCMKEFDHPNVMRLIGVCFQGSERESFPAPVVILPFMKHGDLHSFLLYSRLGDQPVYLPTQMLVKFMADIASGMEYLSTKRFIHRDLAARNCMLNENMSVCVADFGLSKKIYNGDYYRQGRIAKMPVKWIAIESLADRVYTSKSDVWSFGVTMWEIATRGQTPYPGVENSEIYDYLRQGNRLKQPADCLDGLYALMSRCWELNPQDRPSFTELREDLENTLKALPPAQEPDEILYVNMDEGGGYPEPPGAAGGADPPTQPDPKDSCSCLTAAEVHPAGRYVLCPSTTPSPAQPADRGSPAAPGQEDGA

[2] = molecular target: Hepatocyte growth factor receptor (Homo sapiens, UniProt P08581); assay: Inhibition of c-MET (unknown origin) by ELISA
Sequence of Hepatocyte growth factor receptor (P08581 whole entry): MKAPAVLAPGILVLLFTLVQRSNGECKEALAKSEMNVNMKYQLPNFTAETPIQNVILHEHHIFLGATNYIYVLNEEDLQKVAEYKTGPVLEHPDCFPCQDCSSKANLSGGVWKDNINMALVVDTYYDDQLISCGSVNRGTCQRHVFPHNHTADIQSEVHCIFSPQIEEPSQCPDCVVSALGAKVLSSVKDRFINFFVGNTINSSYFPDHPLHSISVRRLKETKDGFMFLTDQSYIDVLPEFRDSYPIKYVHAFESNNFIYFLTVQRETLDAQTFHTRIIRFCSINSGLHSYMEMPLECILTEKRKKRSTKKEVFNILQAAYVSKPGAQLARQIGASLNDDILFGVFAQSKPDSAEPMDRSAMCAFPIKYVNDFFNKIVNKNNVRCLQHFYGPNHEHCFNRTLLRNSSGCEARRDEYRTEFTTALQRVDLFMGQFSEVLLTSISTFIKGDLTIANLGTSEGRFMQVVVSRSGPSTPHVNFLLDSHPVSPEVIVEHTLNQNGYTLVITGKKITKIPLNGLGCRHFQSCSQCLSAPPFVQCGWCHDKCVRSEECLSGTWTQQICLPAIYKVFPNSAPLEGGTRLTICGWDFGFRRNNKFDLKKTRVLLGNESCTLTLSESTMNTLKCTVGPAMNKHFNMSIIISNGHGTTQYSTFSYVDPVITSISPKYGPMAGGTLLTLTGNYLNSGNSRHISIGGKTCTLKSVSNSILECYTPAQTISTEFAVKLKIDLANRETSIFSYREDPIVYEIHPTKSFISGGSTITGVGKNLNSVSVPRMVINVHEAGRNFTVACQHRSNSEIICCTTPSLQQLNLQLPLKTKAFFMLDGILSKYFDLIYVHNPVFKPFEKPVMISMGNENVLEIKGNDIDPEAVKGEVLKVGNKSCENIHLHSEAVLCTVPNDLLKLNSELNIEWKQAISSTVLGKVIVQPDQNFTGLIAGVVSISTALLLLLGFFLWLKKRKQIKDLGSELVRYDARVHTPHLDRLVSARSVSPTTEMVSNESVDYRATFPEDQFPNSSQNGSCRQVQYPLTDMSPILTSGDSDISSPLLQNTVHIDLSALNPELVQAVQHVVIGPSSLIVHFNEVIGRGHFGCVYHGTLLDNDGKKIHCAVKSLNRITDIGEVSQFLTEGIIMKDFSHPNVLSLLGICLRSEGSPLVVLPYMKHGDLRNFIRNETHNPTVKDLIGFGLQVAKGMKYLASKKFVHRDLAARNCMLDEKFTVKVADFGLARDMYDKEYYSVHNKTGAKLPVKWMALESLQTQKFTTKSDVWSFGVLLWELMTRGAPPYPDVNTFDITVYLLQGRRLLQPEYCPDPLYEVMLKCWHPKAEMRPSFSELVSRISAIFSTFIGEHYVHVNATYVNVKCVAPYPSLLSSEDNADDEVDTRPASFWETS

MKN-45 = assay: Antiproliferative activity against human MKN-45 cells incubated for 72 hrs; assay type: functional, cell-based; settings: MKN-45, 72 h
Summary of the method: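 MKN-45 cells (MET-amplified gastric carcinoma) grown in the supplier-recommended medium and serum, seeded at low density and treated the next day across a concentration range for 72 h. Proliferation read by SRB or CCK-8. IC50 obtained from a four-parameter concentration-response fit; mean ± SD of two independent assays.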

BaF3 = assay: Antiproliferative activity against mouse BaF3 stably expressing human TEL-AXL incubated for 72 hrs; assay type: functional, cell-based; settings: BaF3, 72 h
[3] = Tmax in Sprague-Dawley rat at 3 mg/kg, po via gavage measured up to 24 hrs by LC-MS analysis; assay type: ADME, organism-based; settings: in vivo
Summary of the method: (§1)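 Male Sprague-Dawley rats (n = 3) dosed once by oral gavage at 3 mg/kg as a solution in 5% DMSO/95% (0.5% CMC-Na). Blood sampled at 0.25, 0.5, 1, 2, 4, 6, 8 and 24 h, kept on wet ice, serum separated by centrifugation and stored at -20 °C. Serum levels measured by LC-MS/MS; parameters reported as means.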

[4] = Cmax in Sprague-Dawley rat at 3 mg/kg, po via gavage measured up to 24 hrs by LC-MS analysis; assay type: ADME, organism-based; parameters: route oral, dose 3 mg/kg, time <=24; settings: in vivo; summary of the method: as §1
[5] = Half life in Sprague-Dawley rat at 3 mg/kg, po via gavage measured up to 24 hrs by LC-MS analysis; assay type: ADME, organism-based; settings: in vivo; summary of the method: as §1
[6] = AUC (0 to infinity) in Sprague-Dawley rat at 3 mg/kg, po via gavage measured up to 24 hrs by LC-MS analysis; assay type: ADME, organism-based; parameters: route oral, dose 3 mg/kg, time <=24; settings: in vivo; summary of the method: as §1

- IC50 [1]: > 10 nM
- IC50 [2]: 16.7 nM
Compound: COCCCn1cc(C(=O)Nc2ccc(-c3cn(C)c4ncnc(N)c34)cc2)c(=O)c(-c2ccc(F)cc2)c1

- IC50 [1]: 1.8 nM
- IC50 [2]: 5.1 nM
Compound: CCCn1cc(-c2ccc(NC(=O)c3cn(CC4CCOCC4)cc(-c4ccc(F)cc4)c3=O)cc2)c2c(N)ncnc21

- IC50 [1]: 1.2 nM
- IC50 [2]: 3.1 nM
Compound: Cn1cc(-c2ccc(NC(=O)c3cn(CC4CCCO4)cc(-c4ccc(F)cc4)c3=O)cc2)c2c(N)ncnc21 (configuration not stated)

- IC50 [1]: 3 nM
- IC50 [2]: 95.4 nM
Compound: Cn1cc(-c2ccc(NC(=O)c3cn(CC4CCOCC4)cc(-c4cccc(F)c4)c3=O)cc2)c2c(N)ncnc21

- IC50 [1]: 0.4 nM
- IC50 [2]: 33.1 nM
- IC50 (MKN-45): 826 nM
- IC50 (BaF3): < 1 nM
Compound: Cn1cc(-c2ccc(NC(=O)c3cn(CC4CCOCC4)cc(-c4ccc(C(F)(F)F)cc4)c3=O)cc2)c2c(N)ncnc21

- IC50 [1]: 0.2 nM
- IC50 [2]: 7.3 nM
- IC50 (MKN-45): 210 nM
- IC50 (BaF3): < 1 nM
Compound: Cn1cc(-c2ccc(NC(=O)c3cn(CC4CCOCC4)cc(-c4ccc(F)cc4)c3=O)c(F)c2)c2c(N)ncnc21

- IC50 [1]: 0.4 nM
- IC50 [2]: 1.7 nM
- Tmax [3]: 0.83 h
- Cmax [4]: 330 ng/mL
- half-life [5]: 1.37 h
- IC50 (MKN-45): 29.8 nM
- IC50 (BaF3): < 1 nM
- AUC(0-inf) [6]: 385 ng·h/mL
Compound: Nc1ncnc2[nH]cc(-c3cc(F)c(NC(=O)c4cn(CC5CCOCC5)cc(-c5ccc(F)cc5)c4=O)cc3F)c12

- IC50 [1]: 2.7 nM
- IC50 [2]: 17 nM
Compound: Nc1ncnc2c1c(-c1ccc(NC(=O)c3cn(CC4CCOCC4)cc(-c4ccc(F)cc4)c3=O)cc1)cn2CCN1CCOCC1

- IC50 [1]: 0.5 nM
- IC50 [2]: 3.3 nM
- IC50 (MKN-45): 53.7 nM
- IC50 (BaF3): < 1 nM
Compound: Cn1cc(-c2cc(F)c(NC(=O)c3cn(CC4CCOCC4)cc(-c4ccc(F)cc4)c3=O)cc2F)c2c(N)ncnc21

- IC50 [1]: 0.2 nM
- IC50 [2]: 12.3 nM
- IC50 (MKN-45): 347 nM
- IC50 (BaF3): < 1 nM
Compound: Cn1cc(-c2ccc(NC(=O)c3cn(CC4CCOCC4)cc(-c4ccc(Cl)cc4)c3=O)cc2)c2c(N)ncnc21

- IC50 [1]: 4 nM
- IC50 [2]: 33.8 nM
Compound: Cc1cc(-c2cn(C)c3ncnc(N)c23)ccc1NC(=O)c1cn(CC2CCOCC2)cc(-c2ccc(F)cc2)c1=O

More lines, now with the values behind:

Compound: Nc1ncnc2[nH]cc(-c3ccc(NC(=O)c4cn(CC5CCOCC5)cc(-c5ccc(F)cc5)c4=O)cc3)c12
- IC50 [1]: 0.2 nM
- IC50 [2]: 4.4 nM
- IC50 (MKN-45): 77.9 nM
- IC50 (BaF3): < 1 nM

Compound: CC(C)n1cc(C(=O)Nc2ccc(-c3cn(C)c4ncnc(N)c34)cc2)c(=O)c(-c2ccc(F)cc2)c1
- IC50 [1]: 0.4 nM
- IC50 [2]: 18.4 nM
- IC50 (MKN-45): 85.3 nM
- IC50 (BaF3): < 1 nM

Compound: Cn1cc(-c2ccc(NC(=O)c3cn(CC4CCOCC4)cc(-c4ccc(F)cc4F)c3=O)cc2)c2c(N)ncnc21
- IC50 [1]: 0.8 nM
- IC50 [2]: 19.8 nM
- IC50 (MKN-45): 501 nM
- IC50 (BaF3): < 1 nM

Compound: Cn1cc(-c2ccc(NC(=O)c3cn(CC4CCOCC4)cc(-c4ccc(F)cc4)c3=O)c(Cl)c2)c2c(N)ncnc21
- IC50 [1]: 3.7 nM
- IC50 [2]: 40.5 nM

Compound: Cn1cc(-c2ccc(NC(=O)c3cn(CC4CCOCC4)cc(-c4ccc(F)cc4)c3=O)cc2F)c2c(N)ncnc21
- IC50 [1]: 0.8 nM
- IC50 [2]: 2.4 nM
- IC50 (MKN-45): 93.7 nM
- IC50 (BaF3): < 1 nM

Compound: Cn1cc(-c2ccc(NC(=O)c3cn(CC4CCCCC4)cc(-c4ccc(F)cc4)c3=O)cc2)c2c(N)ncnc21
- IC50 [1]: 2.3 nM
- IC50 [2]: 4.8 nM

Compound: CN(C)CCn1cc(-c2ccc(NC(=O)c3cn(CC4CCOCC4)cc(-c4ccc(F)cc4)c3=O)cc2)c2c(N)ncnc21
- IC50 [1]: 2.8 nM
- IC50 [2]: 215 nM

Compound: C[C@@H](Oc1cc(-c2cnn(C3CCNCC3)c2)cnc1N)c1c(Cl)ccc(F)c1Cl [CRIZOTINIB]
- IC50 (MKN-45): 15 nM

Compound: Cn1cc(-c2ccc(NC(=O)c3cn(CC4CCOCC4)cc(-c4ccc(F)cc4)c3=O)cc2)c2c(N)ncnc21
- IC50 [1]: 0.1 nM
- IC50 [2]: 7.1 nM
- IC50 (MKN-45): 248 nM
- IC50 (BaF3): < 1 nM

Compound: CN(C)C(=O)Cn1cc(C(=O)Nc2ccc(-c3cn(C)c4ncnc(N)c34)cc2)c(=O)c(-c2ccc(F)cc2)c1
- IC50 [1]: 0.5 nM
- IC50 [2]: 18.4 nM
- IC50 (MKN-45): > 1000 nM
- IC50 (BaF3): > 100 nM

Compound: Cn1cc(C(=O)Nc2ccc(-c3cn(C)c4ncnc(N)c34)cc2)c(=O)c(-c2ccc(F)cc2)c1
- IC50 [1]: 5 nM
- IC50 [2]: 24.5 nM

Compound: Cn1cc(-c2ccc(NC(=O)c3cn(C4CCOCC4)cc(-c4ccc(F)cc4)c3=O)cc2)c2c(N)ncnc21
- IC50 [1]: 1.1 nM
- IC50 [2]: 13.1 nM

Compound: Cc1nc(N)c2c(-c3ccc(NC(=O)c4cn(CC5CCOCC5)cc(-c5ccc(F)cc5)c4=O)cc3)cn(C)c2n1
- IC50 [1]: 5.1 nM
- IC50 [2]: 159 nM

Compound: Cn1cc(-c2ccc(NC(=O)c3cn(CC4CCOCC4)cc(-c4ccccc4)c3=O)cc2)c2c(N)ncnc21
- IC50 [1]: 1 nM
- IC50 [2]: 20.6 nM
- IC50 (MKN-45): 318 nM
- IC50 (BaF3): < 1 nM
